The data set in a line: Toxicity liver stage against HepG2, at 10uM. The conditions noted are these: human, HepG2-A16-CD81EGFP cells; read-out: INHIBITION
Further details: test concentration 10 uM, cell line HepG2-A16-CD81EGFP. It counts as cell-based. An outline of the steps: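 Uninfected HepG2-A16-CD81EGFP cells, 3 × 10^3 per well, 1536-well, plated on prespotted compound at 10 μM final, parasite-free screening media added to match infected plates; puromycin 10 μM positive, DMSO 0.5% negative; run in parallel with 48 h PbLuc assay at 37 °C, 5% CO2; viability by CellTiter-Glo luminescence, normalized to controls.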
In the case of `COCC(=O)NC[C@H]1C[C@@H]2CCN1C[C@@H]2c1cc(-c2cccs2)nn1C`, the cytotoxicity at 10 µM amounted to 1.23%. As for `CC(=O)N1CC[C@H]2CC(=O)N(Cc3ccc4c(c3)OCO4)CC[C@H]2C1`, the figure is -3.91%; as for `CCSc1nnc(CCNC(=O)OC(C)(C)C)o1`, -25.9%; as for `NC(=O)Cc1ccc(OCc2noc(C(=O)N3CCCC3)n2)cc1`, -13.6%. On to `NC(=O)c1c(SCCN2CCCCC2)sc2c(O)cc(=O)[nH]c12`, for which the cytotoxicity at 10 µM was -13.7%. For the compound `COC(=O)NCCCn1ccnc1-c1ccccc1`, the cytotoxicity at 10 µM is -2.27%. As for `Cn1c(C(F)(F)F)nn(CCNC(=O)c2nc3ccccc3s2)c1=O`, the figure is 1.79%.

Take `CN(C)CC1CSCCCN1S(=O)(=O)c1ccc(C(F)(F)F)cc1` (configuration not stated): the cytotoxicity at 10 µM was -6.71%. As for `CCN1CC[C@@]2(C(=O)N(C)C)CCN(C(=O)NC(C)C)CC[C@@H]12`, the figure is -15.2%; as for `c1cc(CN2CCC3(CC2)COC(COCC2CC2)C3)co1` (configuration not stated), -4.19%; as for `O=C(NCC1CC1)C1CCC2(CN(C(=O)c3ccno3)C2)O1` (configuration not stated), -138%.

As for `O=C(C1CCC2(CCN(c3nncs3)CC2)C1)N1CCCC1` (configuration not stated), the cytotoxicity at 10 µM came to 9.43%. With `Cc1occc1C(=O)N1CC[C@@H]2[C@@H](CO[C@H]2CNS(C)(=O)=O)C1`, the cytotoxicity at 10 µM is 11.3%. In the case of `O=C1NC2(CCN(C(=O)c3ccnnc3)CC2)CC1c1ccccc1` (configuration not stated), the cytotoxicity at 10 µM was -113%. As to `COCCN1C[C@@H]2OCCN(c3ccnc(N(C)C)n3)[C@@H]2C1`, the cytotoxicity at 10 µM is -118%. As for `Cn1ccnc1CN1CCC2(CC1)CC(Nc1ccccn1)CO2` (configuration not stated), the figure is -7.97%; as for `COc1cc(C2SCC(=O)Nc3[nH]ncc32)cc(OC)c1OC` (configuration not stated), 8.49%; as for `Cc1ncnc2c1CCN(c1cc(C(F)(F)F)ncn1)CC2`, -2.96%.

As for `Cc1nc(CN2CCCn3c(nc(Cn4ccnc4)cc3=O)C2)cs1`, the cytotoxicity at 10 µM was -5.67%. In the case of `Cc1c(S(=O)(=O)NC2CC2)cc2c(C)cc(=O)n3c2c1CCC3`, the cytotoxicity at 10 µM was -1.95%.

`Cc1ccc2c(c1)c(C)cc(=O)n2CCCN`: the cytotoxicity at 10 µM came out at 1.14%. Turning to `Cc1cc(N2CCC(O)(CN(C)C(=O)CCN)CC2)c2cnccc2n1`, the cytotoxicity at 10 µM was -3.3%. Regarding `O=C(c1cc(C2CC2)n[nH]1)N1C[C@H]2CC[C@](O)(c3ccccc3F)[C@H]2C1`, the cytotoxicity at 10 µM stood at 7.66%.

For the compound `CC1CCc2nn(CCNC(=O)c3ccco3)c(=O)cc2C1` (configuration not stated), the cytotoxicity at 10 µM came to 9.15%. For the compound `COCC(=O)N1CCC(c2cc(-c3ccc(C)cc3)n[nH]2)C1` (configuration not stated), the cytotoxicity at 10 µM is -3.39%. As for `Cc1ccc(CNc2nc(O)cc(C3CC(=O)N(C)C3)n2)cc1` (configuration not stated), the figure is -17.8%; as for `CN1CCC2(Cc3ccccc3CN(C(=O)c3ccc(Cl)cc3)C2)C1` (configuration not stated), -3.12%; as for `COCCNC(=O)CCNc1ccc(Cl)cn1`, -5.22%. Take `CCOCC(=O)Nc1cc(-n2nnnc2C2CC2)ccc1F`: the cytotoxicity at 10 µM is -4.28%. Consider `CCCN(Cc1nnnn1C1CC1)CC1COc2ccccc2O1` (configuration not stated), for which the cytotoxicity at 10 µM was determined as 2.04%. With `COc1ccccc1C(C)(C)NC(=O)Nc1ccc(F)c(C(N)=O)c1`, the cytotoxicity at 10 µM is -145%.

Take `COc1ccc(CCNC(=O)C2CCOC2)c(Cl)c1` (configuration not stated): the cytotoxicity at 10 µM was -2.27%. With `CC(NC(=O)Nc1cccnc1N1CCOCC1)c1ccncc1` (configuration not stated), the cytotoxicity at 10 µM amounted to 5.28%. Take `Cc1noc(C)c1CN1CCCC1C(=O)OCc1ccccc1` (configuration not stated): the cytotoxicity at 10 µM turned out to be 3.23%. For the compound `CC(CS(C)(=O)=O)N(C)C(=O)NCCCc1ccc(Cl)cc1` (configuration not stated), the cytotoxicity at 10 µM stood at 1.8%. As for `CCn1nc2c(cc1=O)CN(CCOc1ccc(C#N)cc1)CC2`, the figure is -3.73%; as for `OC(CNCCn1cccn1)COc1ccc(F)cc1` (configuration not stated), -16.6%; as for `Cc1cc(C)n(CC2CCCCN2CC(=O)Nc2nnc(C)s2)n1` (configuration not stated), 0.668%. On to `CCCc1nc(C)c(C(=O)NS(=O)(=O)c2cccnc2)s1`, for which the cytotoxicity at 10 µM was -5.8%. As for `CC(C)c1nc(CN2CCN(C(=O)Cc3ccccc3Cl)CC2)no1`, the figure is -1.96%; as for `O=C(NCC(F)(F)F)C1CSCN1S(=O)(=O)c1cccc(F)c1` (configuration not stated), 18.7%; as for `COCCCNC(=O)CN1CCOC(c2ccccc2)C1` (configuration not stated), 18.6%.

With `Cc1cccc(C)c1OCCNC(=O)CNC(=O)C1CCCC1`, the cytotoxicity at 10 µM was -122%. Regarding `COCCN(Cc1ccco1)Cc1nc(-c2ccc(C)c(F)c2)no1`, the cytotoxicity at 10 µM came to 3.68%. Take `Cc1cc(CS(=O)(=O)N(C)C(C)c2ccc(F)cc2)on1` (configuration not stated): the cytotoxicity at 10 µM was found to be 6.72%. Take `O=C(NC1CC1)c1ccccc1NCc1cn2cccnc2n1`: the cytotoxicity at 10 µM is 5.38%. With `CC(C)CCN1CCN(C(=O)c2c[nH]c(=O)[nH]2)CC1`, the cytotoxicity at 10 µM was -6.49%. Consider `CCCNC(=O)CN1CCC(NCc2csc(C(C)C)n2)CC1`, for which the cytotoxicity at 10 µM was -1.4%. Take `CCn1nc(C(C)C)cc1C(=O)N1CCOc2ccc(OC)cc21`: the cytotoxicity at 10 µM is 9.27%.

`CCOc1ccc(CN2C(=O)CC(CC)(CC)C2=O)nc1`: the cytotoxicity at 10 µM turned out to be 5.73%. `CCC(C)NS(=O)(=O)Cc1cccc(NC(=O)C(C)C)c1` (configuration not stated): the cytotoxicity at 10 µM worked out at 5.36%. For `CCc1nc2n(n1)CCCC2NC(=O)Nc1ccc(SC)c(F)c1` (configuration not stated), the cytotoxicity at 10 µM was found to be 5.08%. As for `Cc1ccc(NC(=O)CCc2ccco2)cc1N1CCOC1=O`, the figure is -8.43%; as for `Cc1cc(C)n(CC2CCCCN2CC(=O)Nc2cccnc2)n1` (configuration not stated), 6.46%; as for `CN1CC(C(=O)NC(C)(C)C)CC1=O` (configuration not stated), -3.36%.

As for `OC1(CN2CCC(Oc3cccnc3)CC2)CNCCOC1` (configuration not stated), the cytotoxicity at 10 µM worked out at 5.92%. As for `CN(Cc1nncn1C)c1nccc(N2CCC(O)CC2)n1`, the figure is -1.78%; as for `COCCN1CC2(CCC1=O)CCN(Cc1nnc(C)o1)CC2`, -5.81%. On to `CN(C)c1ccc(-c2ccnc3c2ccn3C)nn1`, for which the cytotoxicity at 10 µM turned out to be 10.9%.

For `O=C(c1coc2ccccc12)N1CCCC(O)(CO)CC1` (configuration not stated), the cytotoxicity at 10 µM is 6.41%. For the compound `Nc1nnc(SCC(=O)NCC(O)c2ccccc2)s1` (configuration not stated), the cytotoxicity at 10 µM was 12%. Turning to `CC(C)Oc1cccc(C(=O)Nc2nncs2)c1`, the cytotoxicity at 10 µM is -3.49%. In the case of `Cn1nccc1C(=O)N1CCCN(CCCc2ccccc2)CC1`, the cytotoxicity at 10 µM is -2.45%.

As to `Cc1nnc(CN2CCC3(CCC(=O)N(C4CC4)C3)CC2)o1`, the cytotoxicity at 10 µM is -6.68%. As for `CSc1cccc(CC(=O)N[C@@H]2CCNC[C@H]2O)c1`, the figure is -1.72%.

As to `CN(Cc1nc(-c2cccnc2)no1)C(=O)c1cccn1C`, the cytotoxicity at 10 µM is -2.85%.

As to `CCC(=O)Nc1cccc(OCC(=O)N2CC=CC2C(C)C)c1` (configuration not stated), the cytotoxicity at 10 µM is -0.115%. Turning to `CCc1cc(C(=O)N2CCC3(CCCN(CCOC)C3=O)C2)cs1` (configuration not stated), the cytotoxicity at 10 µM was -146%. For the compound `CCc1ncc(C(=O)N2CCCC(c3nccn3CCOC)C2)cn1` (configuration not stated), the cytotoxicity at 10 µM is -0.262%. Turning to `Cc1cnc(C)c(-c2cc(O)c3c(c2)CN(Cc2nccs2)CCO3)n1`, the cytotoxicity at 10 µM worked out at 1.69%.

As to `COCCCC1CCCCN1Cc1cn2cc(C)ccc2n1` (configuration not stated), the cytotoxicity at 10 µM is 3.21%.

As for `COc1ccc(OCc2nc(C(=O)N3C[C@H](O)[C@@H](N(C)C)C3)co2)cc1`, the cytotoxicity at 10 µM was -1.74%. Regarding `CCOCC(=O)N1C[C@@H](NC(C)=O)[C@H](c2ccc(OC)cc2)C1`, the cytotoxicity at 10 µM was -9.44%. For `CCc1nc(-c2cccc(C(=O)O)c2)no1`, the cytotoxicity at 10 µM is -10%.

Consider `CC(C)c1noc(CN2CCN(C(=O)c3cc(Cl)ccc3F)CC2)n1`, for which the cytotoxicity at 10 µM is -6.8%.

On to `Cc1ccc(NC2CCN(C(=O)c3ccco3)CC2)nn1`, for which the cytotoxicity at 10 µM is -14.3%.

On to `Cc1ccccc1CNC(=O)C1CCN(Cc2nccn2C)CC1`, for which the cytotoxicity at 10 µM is -17.9%. For the compound `CC(Cn1ccnc1)NC(=O)NCCc1cccs1` (configuration not stated), the cytotoxicity at 10 µM is -3.16%. Regarding `CCc1c(C(=O)NC2CCS(=O)(=O)C2)cnn1-c1ccc(C)cc1` (configuration not stated), the cytotoxicity at 10 µM is -5.94%. For `Cc1nc(C)n(CC2CCCN(CC(=O)NC3CCOCC3)C2)n1` (configuration not stated), the cytotoxicity at 10 µM was -11.8%. Turning to `COc1cccc(S(=O)(=O)CCN2CCn3c(C)nnc3C2)c1`, the cytotoxicity at 10 µM was -18.7%. As for `CC(C)NC(=O)Cn1cc(-c2ccccc2)cn1`, the figure is -0.577%. `O=C(NCCn1ccnc1)N1CCN(Cc2cccs2)CC1`: the cytotoxicity at 10 µM is -7.49%. Take `O=C(CCNC(=O)c1ccoc1)Nc1c(F)cccc1F`: the cytotoxicity at 10 µM is 1.35%. On to `COC(=O)N1CC2(CCNCC2)c2cc(Cl)ccc21`, for which the cytotoxicity at 10 µM came out at 7.71%. As for `Cc1ccc(C(=O)N2CCc3ccc(=O)n(CCN(C)C)c3CC2)o1`, the figure is -2.16%; as for `CN(C)c1cccc(C(=O)N2CCCC2c2ncc3c(n2)CCNC3)c1` (configuration not stated), -9.97%; as for `Cc1noc(C)c1CNCC1COCc2c(-c3ccoc3)nnn2C1` (configuration not stated), 8.85%. On to `CN(C)S(=O)(=O)N1C[C@H]2CCC[C@@]2(COc2cccnc2)C1`, for which the cytotoxicity at 10 µM stood at 11.8%.

On to `CN(C)CC(=O)N1CCc2sc(C(=O)NCC3CC3)cc21`, for which the cytotoxicity at 10 µM came to 1.68%. As to `O=C(NC1CC1)N1CCc2ncnc(-c3ccncc3)c2CC1`, the cytotoxicity at 10 µM was -1.04%. For `CCCN1CCC2(CC1)COc1ccccc1S(=O)(=O)N(CC1CC1)C2`, the cytotoxicity at 10 µM was -3.43%. For the compound `CCN(CC)CCN1CC[C@H]2OCC[C@@]2(C(=O)N2CCOCC2)C1`, the cytotoxicity at 10 µM turned out to be 4.64%. In the case of `COc1ccc(CN2CCC3(CC2)CCN(CCN(C)C)C3=O)cc1`, the cytotoxicity at 10 µM is -4.25%. Regarding `Cc1cccc(CN2C[C@@H]3COC[C@]3(CNC(=O)c3cccn3C)C2)n1`, the cytotoxicity at 10 µM was -5.64%.

In the case of `Cc1nc(CN2CCC3(CCN(c4cnn(C)c4)C3=O)C2)cs1` (configuration not stated), the cytotoxicity at 10 µM came to 4.15%. Turning to `CC(C)n1c(=O)[nH]c2cn(-c3ccc(Br)cc3)c(=O)n21`, the cytotoxicity at 10 µM was determined as 0.843%.
